Reference: ChEMBL document CHEMBL6092210, “Synthesis, in vitro and in vivo biological evaluation of novel dual compounds targeting both acetylcholinesterase and serotonergic 5-HT4 receptors with potential interest in the treatment of Alzheimer's disease” (Eur J Med Chem, 2024)

Experiments:
[1] = Toxicity in C57BL/6 mouse assessed as memory impairment at 0.3 mg/kg, ip incubated for 30 mins by novel object recognition test; type: organism-based; settings: in vivo, 0.5 h
[2] = Toxicity in C57BL/6 mouse assessed as reversal of scopolamine-induced spontaneous alternation deficit at 3 mg/kg, sc incubated for 30 mins; type: organism-based; settings: in vivo, 0.5 h
[3] = target: 5-hydroxytryptamine receptor 4 (Homo sapiens, UniProt Q13639); experiment: Binding affinity to human recombinant 5HT4 receptor assessed as inhibition constant incubated for 60 mins
[4] = Drug metabolism in human liver microsome measured at 20 mins by UPLC/QE-orbitrap-MS method; type: ADME; settings: microsomes
How it was run: (§1)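 Test compound as fumarate salt incubated with human, dog, mouse or rat liver microsomes over 0–60 min. Parent remaining measured by UPLC/QE-orbitrap-MS as relative LC/MS peak area (% of 0 min), n = 1.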

[5] = Drug metabolism in dog liver microsome measured at 20 mins by UPLC/QE-orbitrap-MS method; type: ADME, Canis lupus familiaris; settings: microsomes; how it was run: as §1
[6] = Drug metabolism in rat liver microsome measured at 20 mins by UPLC/QE-orbitrap-MS method; type: ADME; settings: microsomes; how it was run: as §1
[7] = Drug metabolism in human liver microsome measured at 40 mins by UPLC/QE-orbitrap-MS method; type: ADME; settings: microsomes; how it was run: as §1
[8] = Drug metabolism in dog liver microsome measured at 40 mins by UPLC/QE-orbitrap-MS method; type: ADME, Canis lupus familiaris; settings: microsomes; how it was run: as §1
[9] = Drug metabolism in mouse liver microsome measured at 40 mins by UPLC/QE-orbitrap-MS method; type: ADME; settings: microsomes; how it was run: as §1
[10] = Drug metabolism in dog liver microsome measured at 60 mins by UPLC/QE-orbitrap-MS method; type: ADME, Canis lupus familiaris; settings: microsomes, 1 h; how it was run: as §1
Cytochrome P450 2B6 = target: T1, Cytochrome P450 2B6 (Homo sapiens, UniProt P20813); experiment: Inhibition of CYP2B6 in human liver microsomes using bupropion as substrate; type: ADME, Microsome
T1 sequence (P20813 whole entry): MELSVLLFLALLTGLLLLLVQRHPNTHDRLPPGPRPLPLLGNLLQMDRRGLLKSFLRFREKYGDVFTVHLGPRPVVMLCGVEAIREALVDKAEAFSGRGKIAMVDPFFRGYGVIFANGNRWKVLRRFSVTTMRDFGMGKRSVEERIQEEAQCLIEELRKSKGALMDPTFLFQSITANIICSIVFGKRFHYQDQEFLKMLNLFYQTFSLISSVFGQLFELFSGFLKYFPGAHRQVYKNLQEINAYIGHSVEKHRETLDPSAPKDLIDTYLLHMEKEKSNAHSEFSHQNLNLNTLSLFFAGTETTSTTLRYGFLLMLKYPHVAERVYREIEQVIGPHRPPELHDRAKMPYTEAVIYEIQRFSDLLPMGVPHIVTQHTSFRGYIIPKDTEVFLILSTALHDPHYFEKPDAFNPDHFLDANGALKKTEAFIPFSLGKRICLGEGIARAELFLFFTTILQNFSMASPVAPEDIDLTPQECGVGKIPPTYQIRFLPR
How it was run: (§2)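 Human liver microsomes with a cocktail of CYP-specific probe substrates; metabolite formation monitored for each probe reaction. Test compound (fumarate) at 0.01, 0.1, 1, 10 and 100 μM. Control inhibitors run at a single concentration for each probe reaction. IC50 estimated.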

Cytochrome P450 2C9 = Cytochrome P450 2C9 (Homo sapiens, UniProt P11712); experiment: Inhibition of CYP2C9 in human liver microsomes using diclofenac as substrate; type: ADME, Microsome; how it was run: as §2
Cytochrome P450 2D6 = Cytochrome P450 2D6 (Homo sapiens, UniProt P10635); experiment: Inhibition of CYP2D6 in human liver microsomes using dextromethorphan as substrate; type: ADME, Microsome; how it was run: as §2
Cytochrome P450 3A4 = Cytochrome P450 3A4 (Homo sapiens, UniProt P08684); experiment: Inhibition of CYP3A4 in human liver microsomes using Midazolam as substrate; type: ADME, Microsome; how it was run: as §2
[11] = Clearance in C57BL6 mouse at 3 mg/kg, iv; type: ADME, organism-based; settings: in vivo
How it was run: (§3)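 Single iv dose of 0.3, 1 or 3 mg/kg in 0.9 % saline, three animals per dose (C57Bl6 mice, Wistar rats). Terminal cardiac-puncture blood under isoflurane at six time points. Plasma protein-precipitated and assayed by UHPLC–MS/MS (LLOQ 1 ng/mL). Parameters from non-compartmental analysis.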

[12] = MRT in Wistar rat at 0.3 to 3 mg/kg, iv; type: ADME, organism-based; settings: in vivo, dose 0.3-3 mg/kg; how it was run: as §3

Sequence of Cytochrome P450 2D6 (P10635 whole entry): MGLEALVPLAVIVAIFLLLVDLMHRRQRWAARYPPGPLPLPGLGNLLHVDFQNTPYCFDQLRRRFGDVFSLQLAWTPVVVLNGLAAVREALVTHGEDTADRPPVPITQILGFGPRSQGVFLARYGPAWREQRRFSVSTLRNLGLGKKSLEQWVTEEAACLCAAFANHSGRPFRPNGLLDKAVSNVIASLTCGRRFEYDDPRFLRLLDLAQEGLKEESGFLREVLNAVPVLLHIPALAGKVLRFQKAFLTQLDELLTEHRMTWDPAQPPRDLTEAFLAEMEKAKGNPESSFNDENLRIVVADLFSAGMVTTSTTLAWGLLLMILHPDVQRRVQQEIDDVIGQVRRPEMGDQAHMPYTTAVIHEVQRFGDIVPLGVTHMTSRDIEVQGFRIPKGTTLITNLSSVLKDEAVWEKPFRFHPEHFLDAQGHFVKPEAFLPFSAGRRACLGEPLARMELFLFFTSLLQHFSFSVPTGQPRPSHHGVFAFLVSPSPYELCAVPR
Sequence of Cytochrome P450 3A4 (P08684 whole entry): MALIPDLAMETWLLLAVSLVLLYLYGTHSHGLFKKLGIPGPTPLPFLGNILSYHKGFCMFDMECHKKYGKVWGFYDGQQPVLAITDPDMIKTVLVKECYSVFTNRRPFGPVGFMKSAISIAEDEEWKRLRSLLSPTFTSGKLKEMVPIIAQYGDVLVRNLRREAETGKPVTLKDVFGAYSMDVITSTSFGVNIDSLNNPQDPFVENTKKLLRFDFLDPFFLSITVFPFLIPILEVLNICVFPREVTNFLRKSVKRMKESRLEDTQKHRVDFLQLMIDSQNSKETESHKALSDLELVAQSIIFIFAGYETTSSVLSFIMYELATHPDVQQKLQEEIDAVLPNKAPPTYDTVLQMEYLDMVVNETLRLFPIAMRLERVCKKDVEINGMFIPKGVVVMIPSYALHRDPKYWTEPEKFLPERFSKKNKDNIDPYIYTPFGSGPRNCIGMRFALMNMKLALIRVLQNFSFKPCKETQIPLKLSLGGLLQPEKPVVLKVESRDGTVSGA
Sequence of Cytochrome P450 2C9 (P11712 whole entry): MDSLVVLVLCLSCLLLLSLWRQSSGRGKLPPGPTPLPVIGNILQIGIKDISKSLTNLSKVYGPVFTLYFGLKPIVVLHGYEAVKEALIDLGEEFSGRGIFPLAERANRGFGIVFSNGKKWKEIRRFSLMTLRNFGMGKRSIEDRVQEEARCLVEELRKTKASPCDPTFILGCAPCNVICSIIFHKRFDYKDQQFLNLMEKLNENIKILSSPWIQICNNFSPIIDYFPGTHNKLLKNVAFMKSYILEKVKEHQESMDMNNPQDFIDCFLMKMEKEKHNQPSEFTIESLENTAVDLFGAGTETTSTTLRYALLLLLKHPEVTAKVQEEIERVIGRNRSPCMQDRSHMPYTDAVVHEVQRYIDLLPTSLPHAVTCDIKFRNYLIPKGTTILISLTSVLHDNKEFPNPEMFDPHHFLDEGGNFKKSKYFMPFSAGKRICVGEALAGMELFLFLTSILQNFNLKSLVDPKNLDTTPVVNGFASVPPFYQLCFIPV
Sequence of 5-hydroxytryptamine receptor 4 (Q13639 whole entry): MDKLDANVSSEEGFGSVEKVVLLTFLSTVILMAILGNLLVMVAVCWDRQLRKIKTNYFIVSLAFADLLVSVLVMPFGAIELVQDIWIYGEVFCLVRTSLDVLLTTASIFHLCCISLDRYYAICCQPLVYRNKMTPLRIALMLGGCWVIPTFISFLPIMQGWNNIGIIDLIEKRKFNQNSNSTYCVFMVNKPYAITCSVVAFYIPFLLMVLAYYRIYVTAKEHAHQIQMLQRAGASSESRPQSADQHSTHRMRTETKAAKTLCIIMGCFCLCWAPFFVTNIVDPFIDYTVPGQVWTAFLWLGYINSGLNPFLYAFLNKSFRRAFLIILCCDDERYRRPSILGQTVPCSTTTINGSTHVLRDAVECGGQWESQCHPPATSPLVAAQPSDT

COc1cc(N)c(F)cc1C(=O)CCC1CCN(CC2CCCCC2)CC1.O=C(O)/C=C/C(=O)O
Activity [1]: Non-toxic
Activity [2]: Non-toxic
Ki [3]: 0.0163 µM
Drug metabolism [4]: 78%
Drug metabolism [5]: 60%
Drug metabolism [6]: 10%
Drug metabolism [7]: 63%
Drug metabolism [8]: 40%
Drug metabolism [9]: 25%
Drug metabolism [10]: 29%
IC50 (Cytochrome P450 2B6): 95.7 µM
IC50 (Cytochrome P450 2C9): > 100 µM
IC50 (Cytochrome P450 2D6): 0.6 µM
IC50 (Cytochrome P450 3A4): 23.1 µM
clearance [11]: 191 mL/min/kg
MRT [12]: 1.15 h
